“Also recorded” adds a separate entry of the source.
Tests used:
[1] = tested on: A172 cells expressing IDO1 and TDO; assay: Kyn production in A172 cells expressing IDO1 and TDO by IFN-γ stimulation; format: cell-based, human; conditions: IFN-γ 10 ng/mL; 524 μM L-Trp, 24 hours
In short: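 A172 cells, grown 24 h after seeding, were given test compound 1 h before co-addition of L-Trp (final 524 μM) and IFN-γ (final 10 ng/mL) to express IDO1 and TDO. After 24 h, Kyn was quantified by Ehrlich reaction (CCl₃COOH plus p-dimethylaminobenzaldehyde in acetic acid) at 460 nm. IFN-γ-stimulated, DMSO-treated cells served as control. Triplicates; 3 independent experiments.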

[2] = molecular target: T1, rhTDO (Homo sapiens, UniProt P48775); assay: Enzyme assay; format: biochemical
[3] = tested on: CT26-Ido1 tumors; assay: Antitumor activity in mice bearing CT26-Ido1 tumors; format: in vivo, mouse; conditions: oral, 50.0 mg/kg
In short: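 Female BALB/c mice (6 weeks) received 1 × 10⁵ CT26-Ido1 cells s.c. in the right and left dorsal regions. On day 6 they were randomised (n = 8) to vehicle or 12.5, 25 or 50 mg/kg p.o. once daily. Caliper diameters were taken every 2 days to day 14, with V = (W² × L)/2. Tumours were weighed on day 14 and %IR was taken from mean tumour weights versus vehicle. Body weight every 2 days was expressed relative to day 1. Tumour Kyn and Trp were measured by ELISA after dissociation in PBS.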

[4] = tested on: A172 (TDO); assay: Cell-based Kyn production assay in A172 cells; set-up: species or system human; conditions: A172 cells expressing TDO
In short: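 TDO-dependent Kyn production: A172 cells were seeded and grown 24 h, exposed to test compound for 1 h, then given L-Trp (final 524 μM) without cytokine and cultured 24 h. Kyn was detected by Ehrlich reaction, adding aqueous 7% CCl₃COOH mixed 2:5 with 2% p-dimethylaminobenzaldehyde in acetic acid, and absorbance read at 460 nm. Triplicate samples; 3 independent experiments.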

[5] = tested on: TDO; assay: TDO mRNA expression in A172 cells; format: cell-based, human; conditions: for TDO expression: mRNA and Western blot (Supplemental Figure 2)
[6] = molecular target: rhIDO1 (Homo sapiens, UniProt P14902); assay: Enzyme assay; format: biochemical; conditions: read-out: IC50 value on rhIDO1; cell-free; 200 μM L-Trp
[7] = molecular target: T1, rhTDO; assay: Kinetics analysis; format: biochemical; conditions: Lineweaver-Burk plot; 680C91 0.5 and 1 μM, PVZB3001 1 and 2 μM
In short: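 Mode of inhibition was taken from Lineweaver–Burk plots of the recombinant human enzyme, plotting inverse initial rate against inverse L-Trp concentration with or without test compound. DMSO served as control.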

[8] = tested on: TDO; assay: Western blot of TDO protein in A172 cells; format: cell-based, human; conditions: at 1000 nM
In short: (§1)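 Cells were lysed in RIPA buffer with protease inhibitors. Lysate (20–30 μg protein/lane) was separated by polyacrylamide gel electrophoresis and transferred to PVDF. Membranes were blocked with 5% skim milk or a signal-enhancing blocking reagent, then probed with primary antibody overnight at 4°C and secondary antibody 1 h at room temperature. Bands were visualised by ECL imaging.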

[9] = tested on: A172 cells; assay: Cell viability assay; format: cell-based, human
In short: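 A172 cells were seeded and grown 24 h, then given test compound for 1 h before L-Trp (final 524 μM), with no IFN-γ. After 24 h of culture, WST-8 was added for 40–60 min at 37°C and absorbance read at 450 nm. Triplicate samples; 3 independent experiments.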

[10] = tested on: ERK1/2; assay: Western blot of ERK1/2 phosphorylation in A172 cells; format: cell-based, human
In short: as §1

[11] = tested on: NK-92MI cells; assay: Granzyme B production assay in NK-92MI; format: cell-based, human; conditions: NK-92MI treated with Kyn 72 h, then 5.5 h fresh medium; ELISA
In short: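 NK-92MI cells were pre-cultured for 72 h with Kyn, then moved to fresh medium without Kyn for 5.5 h. Culture supernatant was collected and granzyme B quantified with a human granzyme B ELISA following the kit protocol.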

[12] = tested on: NK-92MI cells; assay: NK-92MI viability after addition of Kyn; format: cell-based, human; conditions: 72 h after addition of Kyn

T1 sequence (P48775 whole entry): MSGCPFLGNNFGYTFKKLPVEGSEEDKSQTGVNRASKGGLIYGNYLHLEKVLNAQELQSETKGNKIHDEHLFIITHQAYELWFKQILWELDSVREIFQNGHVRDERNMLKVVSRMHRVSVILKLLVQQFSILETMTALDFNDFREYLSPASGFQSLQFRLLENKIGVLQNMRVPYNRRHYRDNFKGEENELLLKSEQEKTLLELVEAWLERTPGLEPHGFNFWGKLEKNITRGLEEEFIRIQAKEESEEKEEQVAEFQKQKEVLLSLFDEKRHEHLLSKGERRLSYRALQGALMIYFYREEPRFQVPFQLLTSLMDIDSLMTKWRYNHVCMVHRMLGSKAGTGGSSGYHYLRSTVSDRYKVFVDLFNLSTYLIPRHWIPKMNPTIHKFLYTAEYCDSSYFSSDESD
rhIDO1, sequence (P14902 whole entry): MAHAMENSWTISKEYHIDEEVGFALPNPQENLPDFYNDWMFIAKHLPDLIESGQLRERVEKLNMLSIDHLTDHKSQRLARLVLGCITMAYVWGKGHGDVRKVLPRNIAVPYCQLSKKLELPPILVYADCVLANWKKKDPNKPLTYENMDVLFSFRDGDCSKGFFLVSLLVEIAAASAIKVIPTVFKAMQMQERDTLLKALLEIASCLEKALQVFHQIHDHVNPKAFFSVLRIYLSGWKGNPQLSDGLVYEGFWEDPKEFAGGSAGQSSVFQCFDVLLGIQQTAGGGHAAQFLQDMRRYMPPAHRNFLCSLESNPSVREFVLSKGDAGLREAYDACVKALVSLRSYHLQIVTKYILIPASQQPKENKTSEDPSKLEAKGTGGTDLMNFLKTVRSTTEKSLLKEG

## NS(=O)(=O)NCCNc1nonc1C(=NO)Nc1ccc(F)c(Br)c1 [epacadostat]
[1]
  Kyn production in A172 cells expressing both IDO1 and TDO (in words): decreased Kyn production; also recorded: inhibited Kyn production more effectively
[2]; at 1 μM or higher concentrations
  Enzymatic activity of TDO: inhibited the enzymatic activity of TDO
[3]
  Antitumor effect: moderate effect without statistical significance

## Cn1c(=O)c(F)c(Nc2ccc(I)cc2F)c2c(=O)n(C[C@@H](O)CO)cnc21 [TAK-733]
[4]
  Kyn production in A172 cells (in words): attenuated Kyn production
[5]
  TDO expression: reduction of TDO expression

## Cc1cc(C(=O)NOCCO)c(Nc2ccc(I)cc2F)n(C)c1=O [AZD8330]
[4]
  Kyn production in A172 cells (in words): attenuated Kyn production
[5]
  TDO expression: reduction of TDO expression

## Fc1ccc2c(/C=C/c3cccnc3)c[nH]c2c1 [680C91]
[1]
  Kyn production in A172 cells expressing both IDO1 and TDO (in words): decreased Kyn production; also recorded: Partial inhibition of Kyn production
[4]
  Kyn production in A172 cells (in words): reduced
[6]
  IC50: > 10 µM
[7]
  Inhibition pattern against TDO: competitive inhibition

## CC(=O)Nc1cccc(-n2c(=O)n(C3CC3)c(=O)c3c(Nc4ccc(I)cc4F)n(C)c(=O)c(C)c32)c1 [trametinib]
[8]
  TDO protein expression: downregulated
[2]; cell-free assay
  Inhibitory activity against rhTDO (in words): did not inhibit
[4]
  Kyn production in A172 cells (in words): decreased Kyn production in a dose-dependent manner
[5]; at 100 nM
  TDO mRNA expression: downregulated
[9]
  Cell viability of A172 cells (in words): without reducing cell viability
[10]
  ERK1/2 phosphorylation: inhibition of ERK1/2 phosphorylation

## Nc1ccccc1C(=O)CC(N)C(=O)O (stereo not shown) [Kyn, Kynurenine]
[11]
  Granzyme B production: reduced
[12]
  Viability of NK-92MI cells: reduced

From PMC9716449 (International Journal of Tryptophan Research : IJTR, 2022)
